≈ marks a conversion by molar mass, not a printed value.
Columns and labels:
Escherichia coli [1] = assay: Antimicrobial activity against Escherichia coli DH10B by agar dilution method in presence of beta-lactamase inhibitor Sulbactam; format: functional; details: K-12 DH10B
Outline: (§1)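 LB agar dilution MICs per CLSI criteria, inoculated with a Steers replicator. […] Strains: E. coli DH10B alone, DH10B carrying empty pBC SK(+), or DH10B carrying pBC SK(+)-blaKPC-2 position 237 variants made by site-saturation mutagenesis and confirmed by sequencing. Plasmid selection used 20 mg/liter chloramphenicol.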

Escherichia coli [2] = assay: Antimicrobial activity against Escherichia coli DH10B harboring beta-lactamase KPC-2 T237S mutant by agar dilution method in presence of beta-lactamase inhibitor clavulanic acid; format: functional; details: K-12 DH10B
Outline: (§2)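 LB agar dilution MICs by CLSI criteria, applied with a Steers replicator. […] Hosts were E. coli DH10B carrying pBC SK(+) with wild-type blaKPC-2 or a position 237 variant.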

Escherichia coli [3] = assay: Antimicrobial activity against Escherichia coli DH10B harboring plasmid pBR322-catI carrying beta-lactamase KPC-2 by agar dilution method in presence of beta-lactamase inhibitor clavulanic acid; format: functional; details: K-12 DH10B
Escherichia coli [4] = assay: Antimicrobial activity against Escherichia coli DH10B harboring beta-lactamase KPC-2 T237Q mutant by agar dilution method in presence of beta-lactamase inhibitor Sulbactam; format: functional; details: K-12 DH10B; outline: as §2
Escherichia coli [5] = assay: Antimicrobial activity against Escherichia coli DH10B harboring beta-lactamase KPC-2 T237H mutant by agar dilution method in presence of beta-lactamase inhibitor clavulanic acid; format: functional; details: K-12 DH10B; outline: as §2
Escherichia coli [6] = assay: Antimicrobial activity against Escherichia coli DH10B harboring beta-lactamase KPC-2 T237I mutant by agar dilution method in presence of beta-lactamase inhibitor Sulbactam; format: functional; details: K-12 DH10B; outline: as §2
Escherichia coli [7] = assay: Antimicrobial activity against Escherichia coli DH10B harboring beta-lactamase KPC-2 T237M mutant by agar dilution method in presence of beta-lactamase inhibitor clavulanic acid; format: functional; details: K-12 DH10B; outline: as §2
Escherichia coli [8] = assay: Antimicrobial activity against Escherichia coli DH10B harboring beta-lactamase KPC-2 T237E mutant by agar dilution method in presence of beta-lactamase inhibitor Sulbactam; format: functional; details: K-12 DH10B; outline: as §2
Escherichia coli [9] = assay: Antimicrobial activity against Escherichia coli DH10B harboring beta-lactamase KPC-2 T237G mutant by agar dilution method in presence of beta-lactamase inhibitor clavulanic acid; format: functional; details: K-12 DH10B; outline: as §1
Escherichia coli [10] = assay: Antimicrobial activity against Escherichia coli DH10B harboring beta-lactamase KPC-2 T237E mutant by agar dilution method in presence of beta-lactamase inhibitor clavulanic acid; format: functional; details: K-12 DH10B; outline: as §2
Escherichia coli [11] = assay: Antimicrobial activity against Escherichia coli DH10B harboring beta-lactamase KPC-2 T237L mutant by agar dilution method in presence of beta-lactamase inhibitor clavulanic acid; format: functional; details: K-12 DH10B; outline: as §2
Escherichia coli [12] = assay: Antimicrobial activity against Escherichia coli DH10B harboring beta-lactamase KPC-2 T237H mutant by agar dilution method in presence of beta-lactamase inhibitor Sulbactam; format: functional; details: K-12 DH10B; outline: as §2
Escherichia coli [13] = assay: Antimicrobial activity against Escherichia coli DH10B harboring plasmid […] by agar dilution method in presence of beta-lactamase inhibitor clavulanic acid; format: functional; details: K-12 DH10B; outline: as §1
Escherichia coli [14] = assay: Antimicrobial activity against Escherichia coli DH10B harboring beta-lactamase KPC-2 T237R mutant by agar dilution method in presence of beta-lactamase inhibitor clavulanic acid; format: functional; details: K-12 DH10B; outline: as §1
Escherichia coli [15] = assay: Antimicrobial activity against Escherichia coli DH10B harboring beta-lactamase KPC-2 T237K mutant by agar dilution method in presence of beta-lactamase inhibitor clavulanic acid; format: functional; details: K-12 DH10B; outline: as §1
Escherichia coli [16] = assay: Antimicrobial activity against Escherichia coli DH10B harboring beta-lactamase KPC-2 T237D mutant by agar dilution method in presence of beta-lactamase inhibitor clavulanic acid; format: functional; details: K-12 DH10B; outline: as §2
Klebsiella pneumoniae [17] = assay: microbe, parasite or virus in culture; details: 1534
Escherichia coli [18] = assay: Antimicrobial activity against Escherichia coli DH10B harboring beta-lactamase KPC-2 T237L mutant by agar dilution method in presence of beta-lactamase inhibitor Sulbactam; format: functional; details: K-12 DH10B; outline: as §2
Escherichia coli [19] = assay: Antimicrobial activity against Escherichia coli DH10B harboring beta-lactamase KPC-2 T237K mutant by agar dilution method in presence of beta-lactamase inhibitor Sulbactam; format: functional; details: K-12 DH10B; outline: as §2
Escherichia coli [20] = assay: Antimicrobial activity against Escherichia coli DH10B harboring beta-lactamase KPC-2 T237A mutant by agar dilution method in presence of beta-lactamase inhibitor Sulbactam; format: functional; details: K-12 DH10B; outline: as §2
Escherichia coli [21] = assay: Antimicrobial activity against Escherichia coli DH10B harboring beta-lactamase KPC-2 T237A mutant by agar dilution method in presence of beta-lactamase inhibitor clavulanic acid; format: functional; details: K-12 DH10B; outline: as §2
Escherichia coli [22] = assay: Antimicrobial activity against Escherichia coli DH10B harboring plasmid pBR322-catI carrying beta-lactamase KPC-2 by agar dilution method in presence of beta-lactamase inhibitor Tazobactam; format: functional; details: K-12 DH10B
Outline: (§3)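 LB agar dilution MIC following CLSI criteria, inoculated with a Steers replicator. Tested as piperacillin-tazobactam at a fixed 8:1 ratio.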

Klebsiella pneumoniae [23] = assay: Antimicrobial activity against Klebsiella pneumoniae 1534 expressing beta-lactamase KPC-2 by agar dilution method in presence of beta-lactamase inhibitor Tazobactam; format: functional; outline: as §3
Escherichia coli [24] = assay: Antimicrobial activity against Escherichia coli DH10B harboring beta-lactamase KPC-2 T237P mutant by agar dilution method in presence of beta-lactamase inhibitor Tazobactam; format: functional; details: K-12 DH10B
Outline: (§4)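 LB agar dilution MICs by CLSI criteria, inoculated with a Steers replicator. […] Strains were E. coli DH10B with or without pBC SK(+) carrying wild-type blaKPC-2 or a position 237 variant.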

Klebsiella pneumoniae [25] = assay: Ratio of Kcat/Km for Klebsiella pneumoniae 1534 beta-lactamase KPC-2 T237A mutant by spectrophotometric analysis
Outline: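 Purified KPC-2 variant enzymes (periplasmic lysate from E. coli, preparative isoelectric focusing). Hydrolysis followed by diode-array spectrophotometry in 10 mM PBS, pH 7.4, room temperature. Enzyme at 10 nM with substrate in molar excess for pseudo-first-order conditions. Vmax and Km came from a nonlinear least-squares Michaelis-Menten fit.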

Escherichia coli [26] = assay: Antimicrobial activity against Escherichia coli DH10B harboring beta-lactamase KPC-2 T237I mutant by agar dilution method in presence of beta-lactamase inhibitor Tazobactam; format: functional; details: K-12 DH10B; outline: as §4
Escherichia coli [27] = assay: Antimicrobial activity against Escherichia coli DH10B by agar dilution method in presence of beta-lactamase inhibitor Tazobactam; format: functional; details: K-12 DH10B; outline: as §4
Escherichia coli [28] = assay: Antimicrobial activity against Escherichia coli DH10B harboring plasmid pBC SK(+) carrying wild type beta-lactamase KPC-2 by agar dilution method in presence of beta-lactamase inhibitor Tazobactam; format: functional; details: K-12 DH10B; outline: as §4
Escherichia coli [29] = assay: Antimicrobial activity against Escherichia coli DH10B harboring beta-lactamase KPC-2 T237L mutant by agar dilution method in presence of beta-lactamase inhibitor Tazobactam; format: functional; details: K-12 DH10B; outline: as §4
Escherichia coli [30] = assay: Antimicrobial activity against Escherichia coli DH10B harboring beta-lactamase KPC-2 T237M mutant by agar dilution method in presence of beta-lactamase inhibitor Tazobactam; format: functional; details: K-12 DH10B; outline: as §4
Escherichia coli [31] = assay: Antimicrobial activity against Escherichia coli DH10B harboring beta-lactamase KPC-2 T237S mutant by agar dilution method in presence of beta-lactamase inhibitor Tazobactam; format: functional; details: K-12 DH10B; outline: as §4
Escherichia coli [32] = assay: Antimicrobial activity against Escherichia coli DH10B harboring beta-lactamase KPC-2 T237Y mutant by agar dilution method in presence of beta-lactamase inhibitor Tazobactam; format: functional; details: K-12 DH10B; outline: as §4
Escherichia coli [33] = assay: Antimicrobial activity against Escherichia coli DH10B harboring beta-lactamase KPC-2 T237C mutant by agar dilution method in presence of beta-lactamase inhibitor Tazobactam; format: functional; details: K-12 DH10B; outline: as §4
Escherichia coli [34] = assay: Antimicrobial activity against Escherichia coli DH10B harboring beta-lactamase KPC-2 T237E mutant by agar dilution method in presence of beta-lactamase inhibitor Tazobactam; format: functional; details: K-12 DH10B; outline: as §4

## CC1(C)S[C@@H]2[C@H](NC(=O)[C@H](N)c3ccccc3)C(=O)N2[C@H]1C(=O)O [AMPICILLIN]
Escherichia coli [1]
  MIC: 1 µg/mL
Escherichia coli [2]
  MIC: 4 µg/mL
Escherichia coli [3]
  MIC: 32 µg/mL
Escherichia coli [4]
  MIC: 64 µg/mL
Escherichia coli [5]
  MIC: 4 µg/mL
Escherichia coli [6]
  MIC: 16 µg/mL
Escherichia coli [7]
  MIC: 8 µg/mL
Escherichia coli [8]
  MIC: 8 µg/mL
Escherichia coli [9]
  MIC: 1 µg/mL
Escherichia coli [10]
  MIC: 8 µg/mL
Escherichia coli [11]
  MIC: 8 µg/mL
Escherichia coli [12]
  MIC: 16 µg/mL
Escherichia coli [13]
  MIC: 1 µg/mL
Escherichia coli [14]
  MIC: 1 µg/mL
Escherichia coli [15]
  MIC: 1 µg/mL
Escherichia coli [16]
  MIC: 8 µg/mL
Klebsiella pneumoniae [17]
  MIC: 512 µg/mL (≈ 1470 µM)
Escherichia coli [18]
  MIC: 16 µg/mL
Escherichia coli [19]
  MIC: 4 µg/mL
Escherichia coli [20]
  MIC: 64 µg/mL
Escherichia coli [21]
  MIC: 8 µg/mL

## CCN1CCN(C(=O)N[C@@H](C(=O)N[C@@H]2C(=O)N3[C@@H]2SC(C)(C)[C@@H]3C(=O)O)c2ccccc2)C(=O)C1=O [PIPERACILLIN]
Escherichia coli [22]
  MIC: 64 µg/mL
Klebsiella pneumoniae [23]
  MIC: 64 µg/mL
Escherichia coli [24]
  MIC: 0.5 µg/mL
Klebsiella pneumoniae [25]
  kcat/Km: 3.5e+06 M⁻¹ s⁻¹
Escherichia coli [26]
  MIC: 1 µg/mL
Escherichia coli [27]
  MIC: 0.5 µg/mL
Escherichia coli [28]
  MIC: 8 µg/mL
Escherichia coli [29]
  MIC: 2 µg/mL
Escherichia coli [30]
  MIC: 2 µg/mL
Escherichia coli [31]
  MIC: 8 µg/mL
Escherichia coli [32]
  MIC: 0.5 µg/mL
Escherichia coli [33]
  MIC: 0.5 µg/mL
Escherichia coli [34]
  MIC: 0.5 µg/mL

— ChEMBL document CHEMBL1629686, “Substrate selectivity and a novel role in inhibitor discrimination by residue 237 in the KPC-2 beta-lactamase” (Antimicrob Agents Chemother, 2010)
